# ChEMBL document CHEMBL2440012, “Design, synthesis and anticonvulsant properties of new N-Mannich bases derived from 3-phenylpyrrolidine-2,5-diones” (Bioorg Med Chem, 2013)
# Active and inactive are the calls of the source. The calls are words filed in the database; no cut-off is given here.
# What was measured:
# [1] = system: Mus musculus; assay: Anticonvulsant activity in albino CF1 mouse assessed as assessed as protection against 6 Hz psychomotor seizure at 50 mg/kg, ip after 2 hrs by minimal clonic seizure test; format: functional; conditions: route intraperitoneal
# How it was run: (§1)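 Male CF-1 mice, groups of four, dosed ip in 0.5% methylcellulose/water suspension, then challenged by 6-Hz corneal stimulation at 32 mA (0.2 ms pulses, 3 s, constant current) at 0.25, 0.5, 1, 2 or 4 h; count of mice out of four protected from stunned posture/clonic seizure.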
# [2] = system: Mus musculus; assay: Anticonvulsant activity against 6 Hz psychomotor seizure in ip dosed albino CF1 mouse by minimal clonic seizure test; format: functional
# [3] = system: Mus musculus; assay: Anticonvulsant activity in albino CF1 mouse assessed as assessed as protection against 6 Hz psychomotor seizure at 100 mg/kg, ip after 0.5 hr by minimal clonic seizure test; format: functional; conditions: route intraperitoneal; how it was run: as §1
# [4] = system: Mus musculus; assay: Anticonvulsant activity in albino CF1 mouse assessed as assessed as protection against 6 Hz psychomotor seizure at 50 mg/kg, ip after 0.5 hr by minimal clonic seizure test; format: functional; conditions: route intraperitoneal; how it was run: as §1
# [5] = system: Mus musculus; assay: Anticonvulsant activity in albino CF1 mouse assessed as assessed as protection against 6 Hz psychomotor seizure at 50 mg/kg, ip after 1 hr by minimal clonic seizure test; format: functional; conditions: route intraperitoneal; how it was run: as §1
# [6] = system: Mus musculus; assay: Anticonvulsant activity in ip dosed albino CF1 mouse assessed as protection against subcutaneous pentylenetetrazole-induced convulsion in half or more animals measured after 4 hrs; format: functional; conditions: albino CF1, 4 h, read-out: MED
# How it was run: (§2)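 Male CF-1 mice given ip suspension in 0.5% methylcellulose/water at 30, 100 and 300 mg/kg; MES, scPTZ (pentylenetetrazole 85 mg/kg sc, CD97 dose for clonic seizures ≥5 s) and rotarod (inability to hold balance 1 min in each of three trials) assessed at 0.5 and 4 h; value is minimum dose active in half or more animals.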
# [7] = system: Mus musculus; assay: Anticonvulsant activity in albino CF1 mouse assessed as assessed as protection against 6 Hz psychomotor seizure at 100 mg/kg, ip after 1 hr by minimal clonic seizure test; format: functional; conditions: route intraperitoneal; how it was run: as §1
# [8] = system: Mus musculus; assay: Neurotoxicity in ip dosed albino CF1 mouse assessed as minimum motor impairment in half or more animals measured after 4 hrs by rotorod test; format: toxicity, organism-based; conditions: in vivo; how it was run: as §2
# [9] = system: Mus musculus; assay: Anticonvulsant activity in ip dosed albino CF1 mouse assessed as protection against maximal electroshock-induced seizures in half or more animals measured after 0.5 hr; format: functional; conditions: read-out: MED; how it was run: as §2
# [10] = system: Mus musculus; assay: Anticonvulsant activity in albino CF1 mouse assessed as assessed as protection against 6 Hz psychomotor seizure at 50 mg/kg, ip after 0.25 hr by minimal clonic seizure test; format: functional; conditions: route intraperitoneal; how it was run: as §1
# [11] = system: Rattus norvegicus; assay: Anticonvulsant activity in albino Sprague-Dawley rat assessed as protection against maximal electroshock-induced seizures at 30 mg/kg, po measured after 2 hrs; format: functional
# How it was run: (§3)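 Male Sprague-Dawley rats, four per group, dosed p.o. at 30 mg/kg in 0.5% methylcellulose/water suspension; MES test at 0.25, 0.5, 1, 2 and 4 h, motor impairment examined in parallel; number of rats out of four protected.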
# [12] = system: Rattus norvegicus; assay: Anticonvulsant activity in albino Sprague-Dawley rat assessed as protection against maximal electroshock-induced seizures at 30 mg/kg, po measured after 4 hrs; format: functional; how it was run: as §3
# [13] = system: Mus musculus; assay: Anticonvulsant activity in ip dosed albino CF1 mouse assessed as protection against subcutaneous pentylenetetrazole-induced convulsion in half or more animals measured after 0.5 hr; format: functional; conditions: albino CF1, 0.5 h, read-out: MED; how it was run: as §2
# [14] = system: Mus musculus; assay: Anticonvulsant activity in albino CF1 mouse assessed as assessed as protection against 6 Hz psychomotor seizure at 100 mg/kg, ip after 2 hrs by minimal clonic seizure test; format: functional; conditions: route intraperitoneal; how it was run: as §1
# [15] = system: Rattus norvegicus; assay: Anticonvulsant activity in albino rat assessed as protection against pilocarpine-induced status epilepticus at 100 mg/kg, ip measured 0.5 hrs post first stage 3 seizure; format: functional, organism-based; parameters: dose 100 mg/kg
# How it was run: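 Male Sprague-Dawley rats (150–180 g) dosed ip, followed by challenge dose of pilocarpine; compound given relative to first stage III seizure (time zero or 0.5 h); outcome scored as protection or no protection, plus body-weight change 24 h after first stage III seizure.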
# [16] = system: Mus musculus; assay: Anticonvulsant activity against 6 Hz psychomotor seizure in ip dosed albino CF1 mouse assessed as time to peak effect by minimal clonic seizure test; format: functional
# [17] = system: Mus musculus; assay: Anticonvulsant activity in albino CF1 mouse assessed as assessed as protection against 6 Hz psychomotor seizure at 100 mg/kg, ip after 4 hrs by minimal clonic seizure test; format: functional; conditions: route intraperitoneal; how it was run: as §1
# [18] = system: Mus musculus; assay: Neurotoxicity in ip dosed albino CF1 mouse assessed as time to peak effect by rotorod test; format: toxicity, organism-based; conditions: in vivo
# [19] = system: Rattus norvegicus; assay: Anticonvulsant activity in albino Sprague-Dawley rat assessed as protection against maximal electroshock-induced seizures at 30 mg/kg, po measured after 1 hr; format: functional; how it was run: as §3
# [20] = system: Mus musculus; assay: Anticonvulsant activity in albino CF1 mouse assessed as assessed as protection against 6 Hz psychomotor seizure at 100 mg/kg, ip after 0.25 hr by minimal clonic seizure test; format: functional; conditions: route intraperitoneal; how it was run: as §1
# [21] = system: Rattus norvegicus; assay: Anticonvulsant activity in albino Sprague-Dawley rat assessed as protection against maximal electroshock-induced seizures at 30 mg/kg, po measured after 0.25 hr; format: functional; how it was run: as §3
# [22] = system: Mus musculus; assay: Anticonvulsant activity against […] psychomotor seizure in ip dosed albino CF1 mouse by minimal clonic seizure test; format: functional
# [23] = system: Rattus norvegicus; assay: Anticonvulsant activity in albino Sprague-Dawley rat assessed as protection against maximal electroshock-induced seizures at 30 mg/kg, po measured after 0.5 hr; format: functional; how it was run: as §3
# [24] = system: Mus musculus; assay: Anticonvulsant activity in albino CF1 mouse assessed as assessed as protection against 6 Hz psychomotor seizure at 50 mg/kg, ip after 4 hrs by minimal clonic seizure test; format: functional; conditions: route intraperitoneal; how it was run: as §1
# [25] = system: Mus musculus; assay: Anticonvulsant activity against […] psychomotor seizure in ip dosed albino CF1 mouse assessed as time to peak effect by minimal clonic seizure test; format: functional
# [26] = system: Mus musculus; assay: Toxicity in albino CF1 mouse assessed as sedation at 100 mg/kg, ip measured after 4 hrs by rotorod test; format: organism-based; parameters: dose 100 mg/kg, route intraperitoneal; conditions: in vivo
# [27] = system: Mus musculus; assay: Anticonvulsant activity in ip dosed albino CF1 mouse assessed as protection against maximal electroshock-induced seizures in half or more animals measured after 4 hrs; format: functional; conditions: read-out: MED; how it was run: as §2
structure (smiles),measurement,setting,value
O=C1CC(c2ccccc2Cl)C(=O)N1CN1CCOCC1 (racemic),Activity,[1],75%
same,ED50,[2],31.1 mg/kg
same,Activity,[3],100%
same,Activity,[4],75%
same,Activity,[5],75%
same,minimal effective dose,[6],300 mg/kg
same,Activity,[7],100%
same,MED,[8],300 mg/kg
same,minimal effective dose,[9],100 mg/kg
same,Activity,[10],100%
same,Activity,[11],inactive
same,Activity,[12],inactive
same,minimal effective dose,[13],100 mg/kg
same,Activity,[14],100%
same,Activity,[15],inactive
same,Time,[16],0.25 h
same,Activity,[17],100%
same,Time,[18],0.25 h
same,Activity,[19],25%
same,Activity,[20],100%
same,Activity,[21],inactive
same,ED50,[22],55.6 mg/kg
same,Activity,[23],25%
same,Activity,[24],0%
same,Time,[25],0.5 h
same,MED,[26],300 mg/kg
same,minimal effective dose,[27],100 mg/kg
